Assay results from publication PMC8435006 (ACS infectious diseases, 2021).

Experiments:
IMP-1 (B1 MBL) = conditions: read-out: Ki against IMP-1; MMTZs; same protocol; ref 6 (Rossi et al); cited from earlier work
NDM-1 (B1 MBL) = conditions: read-out: Ki against NDM-1; MMTZs; same protocol; ref 6 (Rossi et al); cited from earlier work
L1 (B3 MBL) = L1 (B3 MBL) (Stenotrophomonas maltophilia, UniProt P52700); test: Ki by imipenem hydrolysis, purified recombinant L1; type: biochemical; conditions: read-out: Ki against L1; MMTZs; imipenem substrate, 30 °C, pH 7.5, 20 μM ZnSO4
L1 (B3 MBL), sequence (P52700 34-290): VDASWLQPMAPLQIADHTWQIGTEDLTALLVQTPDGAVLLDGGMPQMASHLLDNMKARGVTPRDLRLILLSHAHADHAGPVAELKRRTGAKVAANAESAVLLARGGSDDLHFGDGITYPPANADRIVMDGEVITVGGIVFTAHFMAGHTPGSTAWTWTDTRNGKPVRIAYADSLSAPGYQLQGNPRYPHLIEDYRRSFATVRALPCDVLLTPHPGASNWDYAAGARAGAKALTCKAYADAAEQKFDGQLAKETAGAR
In short: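 Steady-state imipenem hydrolysis by purified L1 (2 nM final) at 30 °C, followed as the absorbance decrease at 300 nm (Δε300 = −9000 M−1cm−1). Buffer was 10 mM HEPES pH 7.5, 200 mM NaCl, 50 mg/L BSA and 20 μM ZnSO4. Inhibitor came from a DMSO stock diluted into buffer, and enzyme was added last. Rates from slopes were fitted to a competitive inhibition model for Ki.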

Sfh-I (B2 MBL) = Sfh-I (B2 MBL) (Serratia fonticola, UniProt Q9RMI1); test: Ki by imipenem hydrolysis, purified recombinant Sfh-I; type: biochemical; conditions: ratio of Ki values
In short: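 Sfh-I (2 nM final) hydrolysing imipenem at 30 °C, monitored at 300 nm under steady-state conditions in 10 mM HEPES pH 7.5, 200 mM NaCl, 50 mg/L BSA, with no added zinc. Reactions were started by adding enzyme to the substrate plus inhibitor (DMSO stock diluted in buffer). Ki came from competitive-model fits of the rates, and the fold value is the ratio of Ki values.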

VIM-2 (B1 MBL) = conditions: read-out: Ki against VIM-2; MMTZs; same protocol; ref 6 (Rossi et al); cited from earlier work
CphA = conditions: read-out: Ki against CphA; captopril isomers; ref Table S1; cited from earlier work
[1] = test system: E. coli DH10B expressing L1; test: Imipenem MIC potentiation, broth microdilution, L1 producer; type: cell-based
[2] = test system: E. coli DH10B expressing Sfh-I; test: Imipenem MIC potentiation, broth microdilution, Sfh-I producer; type: cell-based; conditions: 100 μg/mL MMTZ; E. coli DH10B producing Sfh-I
[3] = test system: E. coli DH10B expressing NDM-1; test: Imipenem MIC potentiation, broth microdilution, NDM-1 producer; type: cell-based; conditions: 100 μg/mL MMTZ; E. coli DH10B producing NDM-1
[4] = 50 μg/mL inhibitor, L1-expressing E. coli DH10B
[5] = 100 μg/mL MMTZ, E. coli DH10B producing L1

Row | Fold less potent against Sfh-I than L-anti-1a (Sfh-I (B2 MBL)) | SMILES | Ki (IMP-1 (B1 MBL)) [nM] | Ki (NDM-1 (B1 MBL)) [nM] | Ki (L1 (B3 MBL)) [nM] | Ki (VIM-2 (B1 MBL)) [nM] | Ki (CphA) [nM] | Reduction of imipenem MIC [1, 4] | Reduction of imipenem MIC [1, 5] | Reduction of imipenem MIC [2] | Reduction of imipenem MIC [3]
1 | 125 – 800 fold | CCOC(=O)[C@@]1(CS)N[C@@H](C(=O)O)CS1 [D-anti-1a] | 1300 ± 100 | 2500 ± 500 | 4000 ± 500 | 390 ± 40 |  |  |  |  | 
2 | 125 – 800 fold | CCOC(=O)[C@@]1(CS)N[C@@H](C(=O)O)C(C)(C)S1 [D-anti-1b] | 930 ± 80 | 3100 ± 300 | 1400 ± 200 | 900 ± 100 |  |  |  |  | 
3 |  | C[C@H](CS)C(=O)N1CCC[C@@H]1C(=O)O [D-captopril] |  |  |  |  | 72000 |  |  |  | 
4 |  | CCOC(=O)[C@]1(CS)N[C@@H](C(=O)O)C(C)(C)S1 [D-syn-1b] | 2000 ± 200 | 600 ± 50 | 4000 ± 600 | 1900 ± 100 |  | four-fold | least effect | least effect | least effect
5 |  | CCOC(=O)[C@]1(CS)N[C@H](C(=O)O)CS1 [L-anti-1a] | 1000 ± 200 | 5200 ± 700 | 10000 ± 800 | 380 ± 50 |  |  | 4 fold | 4 fold | 4 fold
6 |  | CCOC(=O)[C@]1(CS)N[C@H](C(=O)O)C(C)(C)S1 [L-anti-1b] | 460 ± 50 | 440 ± 60 | 20000 ± 2000 | 750 ± 90 |  | four-fold |  |  | 
7 |  | C[C@H](CS)C(=O)N1CCC[C@H]1C(=O)O [L-captopril] |  |  |  |  | 950000 |  |  |  | 
8 |  | CCOC(=O)[C@@]1(CS)N[C@H](C(=O)O)C(C)(C)S1 [L-syn-1b] | 6000 ± 600 | 8000 ± 1000 | 28000 ± 3000 | 3600 ± 400 |  | four-fold |  |  | 
